Measurements as given in ChEMBL document CHEMBL4359830, “Discovery and structure-activity relationship of novel diphenylthiazole derivatives as BTK inhibitor with potent activity against B cell lymphoma cell lines” (Eur J Med Chem, 2019).

Experiments:
[1] = biological target: Tyrosine-protein kinase BTK (Homo sapiens, UniProt Q06187); test: Inhibition of human recombinant full length N-terminal His tagged BTK expressed in baculovirus infected Sf9 cells using poly (Glu,Tyr) 4:1 as substrate measured after 60 mins in presence of ATP by ADP-Glo kinase assay
Raji [2] = test: Antiproliferative activity against human Raji cells at 40 uM measured after 72 hrs by CCK-8 assay relative to control; format: functional; settings: Homo sapiens, Raji, 72 h
Outline: (§1)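 Ramos or Raji cells in RPMI-1640 with 10% FBS and 1% penicillin-streptomycin at 37 °C, 5% CO2. Seeded at 2000–3000 cells/well one day before compound addition. Exposure 72 h, then CCK-8 with absorbance at 450 nm. […] Single-point inhibition at 40 µM reported as mean ± standard deviation.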

Ramos [3] = test: Antiproliferative activity against human Ramos cells measured after 72 hrs by CCK-8 assay; format: functional, cell-based; outline: as §1
Ramos [4] = test: Antiproliferative activity against human Ramos cells at 40 uM measured after 72 hrs by CCK-8 assay relative to control; format: functional; settings: Homo sapiens, Ramos, 72 h; outline: as §1
Ramos [5] = test: Potency index, ratio of ibrutinib IC50 to compound IC50 for antiproliferative activity against human Ramos cells; format: functional
Raji [6] = test: Antiproliferative activity against human Raji cells measured after 72 hrs by CCK-8 assay; format: functional, cell-based; outline: as §1

Sequence of Tyrosine-protein kinase BTK (Q06187 whole entry): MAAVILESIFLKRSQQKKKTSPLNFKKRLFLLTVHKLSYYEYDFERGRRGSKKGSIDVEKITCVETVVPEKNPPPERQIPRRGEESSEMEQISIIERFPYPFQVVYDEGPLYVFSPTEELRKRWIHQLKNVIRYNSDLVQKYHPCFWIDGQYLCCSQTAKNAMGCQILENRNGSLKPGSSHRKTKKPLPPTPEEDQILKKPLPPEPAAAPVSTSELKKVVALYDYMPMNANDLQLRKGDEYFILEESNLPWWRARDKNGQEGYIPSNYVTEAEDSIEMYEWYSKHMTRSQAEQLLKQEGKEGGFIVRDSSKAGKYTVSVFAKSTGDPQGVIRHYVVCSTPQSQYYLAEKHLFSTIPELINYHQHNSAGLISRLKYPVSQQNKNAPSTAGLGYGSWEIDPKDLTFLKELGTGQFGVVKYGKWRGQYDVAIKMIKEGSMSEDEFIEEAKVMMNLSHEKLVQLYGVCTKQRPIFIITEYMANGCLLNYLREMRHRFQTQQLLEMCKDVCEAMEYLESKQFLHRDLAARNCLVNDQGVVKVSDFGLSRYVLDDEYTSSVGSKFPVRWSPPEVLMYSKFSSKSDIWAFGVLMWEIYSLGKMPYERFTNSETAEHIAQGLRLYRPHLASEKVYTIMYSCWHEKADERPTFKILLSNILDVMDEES

| Compound | IC50 [1] [µM] | inhibition at 40 µM (Raji [2]) [%] | IC50 (Ramos [3]) [µM] | inhibition at 40 µM (Ramos [4]) [%] | Ratio IC50 (Ramos [5]) | IC50 (Raji [6]) [µM] |
| --- | --- | --- | --- | --- | --- | --- |
| CC(C)(C)c1ccc(C(=O)Nc2cccc(-c3nc(Nc4ccc(C(=O)N5CCOCC5)cc4)c(C(N)=O)s3)c2)cc1 | 0.333 | 33.4 | 28.4 | 85.2 | – | – |
| CN1CCN(c2ccc(Nc3nc(-c4cccc(NC(=O)c5ccc(C(C)(C)C)cc5)c4)sc3C(N)=O)cc2)CC1 | 5.25 | 12.1 | 8.6 | 80.1 | – | – |
| CCOC(=O)c1sc(-c2cccc(NC(=O)[C@H]3CC[C@H](C)CC3)c2)nc1Nc1ccc(N2CCN(C)CC2)cc1 | – | 26.1 | – | 19.9 | – | – |
| CN1CCN(c2ccc(Nc3nc(-c4cccc(NC(=O)c5ccc(F)cc5)c4)sc3C(N)=O)cc2)CC1 | 0.862 | 95.3 | 1.42 | 95.9 | 10 | 2.82 |
| CCOC(=O)c1sc(-c2cccc(NC(=O)c3ccc(C(F)(F)F)cc3)c2)nc1Nc1ccc(N2CCOCC2)cc1 | 2.42 | 5.44 | – | 21.8 | – | – |
| CCOC(=O)c1sc(-c2cccc(NC(=O)c3ccc(C#N)cc3)c2)nc1Nc1ccc(N2CCN(C)CC2)cc1 | 5.17 | 79.1 | 4.28 | 97.5 | – | 14 |
| CCOC(=O)c1sc(-c2cccc(NC(=O)c3ccc(C(F)(F)F)cc3)c2)nc1Nc1ccc(C(=O)N2CCOCC2)cc1 | – | 6.06 | – | 49.9 | – | – |
| CCOC(=O)c1sc(-c2cccc(NC(=O)c3cccc(F)c3)c2)nc1Nc1ccc(N2CCN(C)CC2)cc1 | 19.2 | 82.8 | 12.8 | 85.2 | – | 21.2 |
| CN1CCN(c2ccc(Nc3nc(-c4cccc(NC(=O)c5ccc(C(F)(F)F)cn5)c4)sc3C(N)=O)cc2)CC1 | 0.637 | 84.6 | 19.8 | 96.6 | – | 24.5 |
| CCOC(=O)c1sc(-c2cccc(NC(=O)c3ccc(C(C)(C)C)cc3)c2)nc1Nc1ccc(N2CCOCC2)cc1 | – | 6.21 | – | 14 | – | – |
| NC(=O)c1sc(-c2cccc(NC(=O)c3ccc(F)cc3)c2)nc1Nc1ccc(N2CCOCC2)cc1 | 0.258 | 9.92 | – | 3.53 | – | – |
| CC(C)NC(=O)c1sc(-c2cccc(NC(=O)c3ccc(C(C)(C)C)cc3)c2)nc1Nc1ccc(N2CCOCC2)cc1 | 62.8 | 6.39 | – | 27.9 | – | – |
| CC(C)(C)c1ccc(C(=O)Nc2cccc(-c3nc(Nc4ccc(N5CCOCC5)cc4)c(C(=O)O)s3)c2)cc1 | 5.32 | 93.8 | 4.37 | 94.3 | – | 5.74 |
| CCOC(=O)c1sc(-c2cccc(NC(=O)c3ccc(C(C)(C)C)cc3)c2)nc1Nc1ccc(C(=O)N2CCOCC2)cc1 | – | 13.2 | 25.2 | 82.6 | – | – |
| NC(=O)c1sc(-c2cccc(NC(=O)c3ccc(C(F)(F)F)cc3)c2)nc1Nc1ccc(C(=O)N2CCOCC2)cc1 | 0.617 | 43.8 | 29.8 | 83.8 | – | 75.3 |
| CCOC(=O)c1sc(-c2cccc(NC(=O)c3ccc(C(F)(F)F)cn3)c2)nc1Nc1ccc(N2CCN(C)CC2)cc1 | – | 20.8 | – | 19 | – | – |
| CN1CCN(c2ccc(Nc3nc(-c4cccc(NC(=O)[C@H]5CC[C@H](C)CC5)c4)sc3C(N)=O)cc2)CC1 | 0.105 | 22.4 | – | 55 | – | – |
| NC(=O)c1sc(-c2cccc(NC(=O)c3ccc(C(F)(F)F)cc3)c2)nc1Nc1ccc(N2CCOCC2)cc1 | 6.75 | 7.48 | – | 25.2 | – | – |
| CC(C)(C)c1ccc(C(=O)Nc2cccc(-c3nc(Nc4ccc(N5CCOCC5)cc4)c(C(N)=O)s3)c2)cc1 | 2.23 | 4.42 | – | 5.57 | – | – |
| CN1CCN(c2ccc(Nc3nc(-c4cccc(NC(=O)c5ccccc5)c4)sc3C(N)=O)cc2)CC1 | 0.159 | 91.3 | 1.76 | 98.1 | – | 6.36 |
| CNC(=O)c1sc(-c2cccc(NC(=O)c3ccc(C(C)(C)C)cc3)c2)nc1Nc1ccc(N2CCOCC2)cc1 | 8.53 | 94 | 34.1 | 65.8 | – | 8.96 |
| CCOC(=O)c1sc(-c2cccc(NC(=O)c3ccccc3)c2)nc1Nc1ccc(N2CCN(C)CC2)cc1 | 37.1 | 42 | 24.8 | 77.1 | – | – |
